Experiments:
[1] = Antiviral activity against Influenza A virus A/WSN/33(H1N1) infected in MDCK cells expressing ST6Gal 1 preincubated with virus and cells for 30 mins followed viral infection measured after 2 to 3 days by naphthalene black dye-based plaque reduction assay; format: functional, cell-based, Influenza A virus (A/WSN/1933(H1N1))
Influenza A virus [2] = assay: Inhibition of Influenza A virus AM2 proton channel expressed in Xenopus laevis frog oocytes at 100 uM after 2 mins by electrophysiological two-electrode voltage clamp assay; format: cell-based
Summary of the method: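 Two-electrode voltage clamp on oocytes microinjected with RNA for AM2-WT or AM2-S31N. Compound at 100 µM for 2 min at pH 5.5. Read-out is percent inhibition of AM2 current, mean of three independent measurements.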

MDCK = assay: Cytotoxicity against MDCK cells after 48 hrs by neutral red uptake assay; format: cell-based, Canis lupus familiaris; conditions: dog
Summary of the method: (§1)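 Serially diluted compound in serum-free DMEM for 48 h at 37 °C, 5% CO2. Neutral red 40 µg/mL for 4 h, absorbance read at 540 nm. CC50 from variable-slope dose-response fit.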

[3] = Selectivity index, ratio of CC50 for MDCK cells to EC50 for Influenza A virus A/WSN/33 (H1N1); format: toxicity; conditions: dog, read-out: Ratio CC50/EC50
Influenza A virus [4] = assay: Antiviral activity against Influenza A virus A/Switzerland/9715293/2013 (H3N2) infected in MDCK cells expressing ST6Gal 1 preincubated with virus and cells for 30 mins followed viral infection measured after 2 to 3 days by naphthalene black dye-based plaque reduction assay; format: functional, cell-based
[5] = Selectivity index, ratio of CC50 for human A549 cells to EC50 for Influenza A virus A/California/07/2009 (H1N1); format: toxicity; conditions: read-out: Ratio CC50/EC50
[6] = Antiviral activity against Influenza A virus A/Washington/29/2009(H1N1) infected in MDCK cells expressing ST6Gal 1 preincubated with virus and cells for 30 mins followed viral infection measured after 2 to 3 days by naphthalene black dye-based plaque reduction assay; format: functional, cell-based
Summary of the method: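 Plaque reduction assay in MDCK cells expressing ST6Gal I instead of regular MDCK cells. Virus stocks were grown in MDCK cells with 2 µg/ml N-acetyl trypsin, harvested at 2 days and clarified, then titered by plaque assay on ST6Gal I-expressing MDCK cells.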

A549 = assay: Cytotoxicity against human A549 cells after 48 hrs by neutral red uptake assay; format: cell-based; conditions: a549, 48 h; summary of the method: as §1
[7] = Antiviral activity against Influenza A virus A/Denmark/528/2009(H1N1) infected in MDCK cells expressing ST6Gal 1 preincubated with virus and cells for 30 mins followed viral infection measured after 2 to 3 days by naphthalene black dye-based plaque reduction assay; format: functional, cell-based
[8] = Antiviral activity against Influenza A virus A/Texas/04/2009(H1N1) infected in MDCK cells expressing ST6Gal 1 preincubated with virus and cells for 30 mins followed viral infection measured after 2 to 3 days by naphthalene black dye-based plaque reduction assay; format: functional, cell-based
[9] = Selectivity index, ratio of CC50 for human A549 cells to EC50 for Influenza A virus A/Denmark/528/2009 (H1N1); format: toxicity; conditions: read-out: Ratio CC50/EC50
[10] = Selectivity index, ratio of CC50 for human A549 cells to EC50 for Influenza A virus A/Switzerland/9715293/2013 (H3N2); format: toxicity; conditions: read-out: Ratio CC50/EC50
[11] = Selectivity index, ratio of CC50 for human A549 cells to EC50 for Influenza A virus A/Denmark/524/2009 (H1N1); format: toxicity; conditions: read-out: Ratio CC50/EC50
[12] = Selectivity index, ratio of CC50 for human A549 cells to EC50 for Influenza A virus A/Washington/29/2009 (H1N1); format: toxicity; conditions: read-out: Ratio CC50/EC50
[13] = Antiviral activity against Influenza A virus A/California/07/2009(H1N1) infected in MDCK cells expressing ST6Gal 1 preincubated with virus and cells for 30 mins followed viral infection measured after 2 to 3 days by naphthalene black dye-based plaque reduction assay; format: functional, cell-based
[14] = Selectivity index, ratio of CC50 for human A549 cells to EC50 for Influenza A virus A/WSN/33(H1N1); format: toxicity; conditions: read-out: Ratio CC50/EC50
Influenza A virus [15] = assay: Antiviral activity against Influenza A virus A/Denmark/524/2009 (H1N1) infected in MDCK cells expressing ST6Gal 1 preincubated with virus and cells for 30 mins followed viral infection measured after 2 to 3 days by naphthalene black dye-based plaque reduction assay; format: functional, cell-based
[16] = Selectivity index, ratio of CC50 for human A549 cells to EC50 for Influenza A virus A/Texas/04/2009 (H1N1); format: toxicity; conditions: read-out: Ratio CC50/EC50

Compound `CC(C)(C)c1ccc(CNC23CC4CC(CC(C4)C2)C3)cc1` has an EC50 [1] of 3.5 µM, an inhibition (Influenza A virus [2]) of 9.9% and a CC50 (MDCK) of 12.8 µM. For the same compound, the selectivity ratio [3] was 3.7.

`CC(C)(C)c1ccc(CNC23CC4CC(CC(O)(C4)C2)C3)cc1` gave an EC50 [1] of 2.5 µM, an inhibition (Influenza A virus [2]) of 22.3% and a CC50 (MDCK) of 32 µM. The selectivity ratio [3] was 12.8.

In the case of `C[Si](C)(C)c1ccc(CNC23CC4CC(CC(C4)C2)C3)cc1`, the EC50 [1] is reported as 4.8 µM, the inhibition (Influenza A virus [2]) is reported as 21.8% and the CC50 (MDCK) is reported as 8 µM. For the same compound, the selectivity ratio [3] was 1.7.

Work on `C[Si](C)(C)c1ccc(CNC23CC4CC(CC(O)(C4)C2)C3)cc1` yielded an EC50 (Influenza A virus [4]) of 0.7 µM, a selectivity ratio [5] of 61 and an EC50 [6] of 1.4 µM. It also gave a CC50 (A549) of 73.2 µM, an EC50 [7] of 3 µM and an EC50 ([1]; Influenza A virus, MDCK) of 0.4 µM. The EC50 [8] was 0.6 µM, the selectivity ratio [9] was 24.4 and the inhibition (Influenza A virus [2]) was 9.5%. It also gave a selectivity ratio [10] of 105, a selectivity ratio [11] of 122 and a selectivity ratio [12] of 52.3. The CC50 (MDCK) was 40.7 µM, the EC50 [13] was 1.2 µM and the selectivity ratio [14] was 183. The EC50 (Influenza A virus [15]) was 0.6 µM, the selectivity ratio [3] was 102 and the selectivity ratio [16] was 122.

Work on `C[Si](C)(c1ccccc1)c1ccc(CNC23CC4CC(CC(O)(C4)C2)C3)cc1` yielded an EC50 [1] of 5.9 µM, an inhibition (Influenza A virus [2]) of 33.6% and a CC50 (MDCK) of 13.3 µM. For the same compound, the selectivity ratio [3] was 2.3.

Work on `CC(C)[Si](c1ccc(CNC23CC4CC(CC(O)(C4)C2)C3)cc1)(C(C)C)C(C)C` yielded an EC50 ([1]; Influenza A virus, MDCK) greater than 10 µM, an inhibition (Influenza A virus [2]) of 17.8% and a CC50 (MDCK) of 11.4 µM.

With `CC[Si](C)(C)c1ccc(CNC23CC4CC(CC(O)(C4)C2)C3)cc1` the inhibition (Influenza A virus [2]) was 18.2% and the CC50 (MDCK) was 21.8 µM.

For `C[Si](C)(C)c1ccc(CNC23CC4CC(CC(C4)C2)C3)nc1`, the EC50 [1] was 3.4 µM, the inhibition (Influenza A virus [2]) was 5.9% and the CC50 (MDCK) was 10.3 µM. It also gave a selectivity ratio [3] of 3.
